# Measured values pooled from the literature.
# Protocols differ between the studies behind these lines.
# Method: competition with immobilised ligand
# RPS6KA2 C-terminal kinase domain: Ribosomal protein S6 kinase alpha-2, C-terminal kinase domain (RPS6KA2, Homo sapiens, UniProt Q15349)
# RPS6KA2 N-terminal kinase domain: Ribosomal protein S6 kinase alpha-2, N-terminal kinase domain (RPS6KA2, Homo sapiens, UniProt Q15349)
SMILES,target,test,conditions,remaining binding [%]
Cc1c(NC(=O)c2cc(C(N)=O)nc3cc(F)ccc23)c(C(F)(F)F)nn1Cc1ccc(C#N)cc1,RPS6KA2 C-terminal kinase domain,cell-free assay,1 µM,86
CN(CCCC(F)(F)F)c1nccc(-c2cnn3ncccc23)n1,RPS6KA2 C-terminal kinase domain,binding,1 µM,100
O=C(NCCCN1CCOCC1)c1ccc(Nc2nccc(-c3cc4ccccc4s3)n2)cc1,RPS6KA2 N-terminal kinase domain,binding,1 µM,100
O=C(Nc1cccnn1)N1CCC(=Cc2cccc(Oc3ccc(C(F)(F)F)cn3)c2)CC1,RPS6KA2 C-terminal kinase domain,cell-free assay,1 µM,100
COc1ccnn2ncc(-c3ccnc(N(C)C)n3)c12,RPS6KA2 C-terminal kinase domain,binding,1 µM,100
COc1ncc2cc3ccccc3nc2c1C#N,RPS6KA2 N-terminal kinase domain,cell-free assay,5 µM,91
F[C@@H]1CCN(c2nccc(-c3cnn4ncccc34)n2)C1,RPS6KA2 C-terminal kinase domain,binding,1 µM,91
CCS(=O)(=O)c1cc2cc(C[C@](O)(CC(C)(C)c3ccc(F)cc3C(N)=O)C(F)(F)F)[nH]c2cn1,RPS6KA2 C-terminal kinase domain,cell-free assay,1 µM,81
Cc1cnc(Nc2ccc(C(=O)N3CCC(N4CCCC4)CC3)cc2)nc1-c1cc2ccccc2s1,RPS6KA2 C-terminal kinase domain,binding,1 µM,95
COc1cnc(Nc2cccc(S(N)(=O)=O)c2)nc1N1CCN(c2ccccc2)CC1,RPS6KA2 C-terminal kinase domain,binding,1 µM,84
C=CC(=O)N1CCC(C(=O)NCC(=O)N2CCN(c3nc(-c4cnc(N)nc4C(F)F)nc(N4CCOCC4)n3)CC2)CC1,RPS6KA2 N-terminal kinase domain,binding,1 µM,82
O=C(c1ccc(Nc2ncc(Cl)c(-c3cc4ccccc4s3)n2)cc1)N1CCC(N2CCCC2)CC1,RPS6KA2 C-terminal kinase domain,binding,1 µM,100
Nc1cnc(N2CCc3cc(S(=O)(=O)Nc4c(F)cc(Cl)cc4F)cc(N4CCCC4=O)c32)nc1,RPS6KA2 N-terminal kinase domain,cell-free assay,1 µM,88
C[C@@H](c1ccc(-n2cnc3c(N)ncnc32)cc1)N1CCc2nn(C)c(Cc3ccccc3)c2C1=O,RPS6KA2 C-terminal kinase domain,binding,0.1 µM,78
c1cncc(-c2cccc(Nc3nccc(NC4CCCCC4)n3)c2)c1,RPS6KA2 C-terminal kinase domain,binding,10 µM,100
O=C(NCC1CCOCC1)c1n[nH]cc1NC(=O)c1c(F)cccc1F,RPS6KA2 N-terminal kinase domain,binding,1 µM,100
CNC(=O)[C@@H]1CC[C@@H](n2c(-c3ccc4cnccc4c3)nc3ccc(C(=O)NCc4cccc(C(N)=O)c4)cc32)C1,RPS6KA2 N-terminal kinase domain,binding,1 µM,100
Nc1ncc2c(n1)-c1c([nH]c3ccc(C#CC4CC4)cc13)CCCC2,RPS6KA2 C-terminal kinase domain,binding,1 µM,92
C[C@@H]1CCN(c2nccc(-c3cnn4ncccc34)n2)C1,RPS6KA2 N-terminal kinase domain,binding,1 µM,79
CCN1CCN(Cc2ccc(C(=O)Nc3ccc(C)c(Oc4ccc5c(c4)CC(=O)N5)c3)cc2C(F)(F)F)CC1,RPS6KA2 N-terminal kinase domain,binding,1 µM,100
O=S(=O)(NC1CCC(c2cc(F)ccc2F)(S(=O)(=O)c2ccc(Cl)cc2)CC1)C(F)(F)F (stereo not drawn),RPS6KA2 C-terminal kinase domain,cell-free assay,1 µM,95
O=C(Nc1c[nH]nc1C(=O)NC1CCNCC1)c1cc(F)cc(F)c1,RPS6KA2 C-terminal kinase domain,binding,1 µM,100
CO[C@H]1CC[C@H](CNc2ccc(S(=O)(=O)NC(=O)c3ccc(N4CCN(CC5=C(c6ccc(Cl)cc6)CC(C)(C)CC5)CC4)cc3Oc3cnc4[nH]ccc4c3)cc2[N+](=O)[O-])CC1,RPS6KA2 N-terminal kinase domain,cell-free assay,1 µM,97
COc1cnc(Nc2cccc(S(N)(=O)=O)c2)nc1N1CCN(c2ccccc2)C(=O)C1,RPS6KA2 N-terminal kinase domain,binding,1 µM,96
N#CC1(c2ccccn2)CCN(Cc2cc(C(=O)N3CCCC3)c(=O)n3ccccc23)CC1,RPS6KA2 N-terminal kinase domain,cell-free assay,1 µM,88
N[C@@H]1CCN(c2nccc(-c3cnn4ncccc34)n2)C1,RPS6KA2 N-terminal kinase domain,binding,1 µM,100
FC(F)(F)Oc1cccc(-c2cnc3ccc(-c4ccncc4)nn23)c1,RPS6KA2 N-terminal kinase domain,binding,5 µM,79
O=C(c1ccc(Nc2ncc(Cl)c(-c3ccc(Cl)s3)n2)cc1)N1CCC(N2CCCC2)CC1,RPS6KA2 N-terminal kinase domain,binding,1 µM,100
C[C@@H](c1cccc(C#N)c1)n1cc(Cl)cc(C(N)=O)c1=N,RPS6KA2 C-terminal kinase domain,cell-free assay,1 µM,100
O=C(c1ccc(Nc2nccc(-c3cc4ccccc4s3)n2)cc1)N1CCC(N2CCCC2)CC1,RPS6KA2 C-terminal kinase domain,binding,1 µM,74
CN(C)c1nccc(-c2cnc3ncccn23)n1,RPS6KA2 N-terminal kinase domain,binding,1 µM,83
O=C(NCCCN1CCOCC1)c1ccc(Nc2ncc(Cl)c(-c3ccc(Cl)s3)n2)cc1,RPS6KA2 N-terminal kinase domain,binding,1 µM,100
c1cnn2ncc(-c3ccnc(N4CCC45COC5)n3)c2c1,RPS6KA2 C-terminal kinase domain,binding,1 µM,85
